Source: PubChem BioAssay (several laboratories)
Tb MetRS inh: T. brucei MetRS inhibitors, primary screen, biochemical, luminescence. purified T. brucei MetRS, ATP depletion, Kinase-Glo luminescence. AID 624268, 2012. inhibition, % at 11.9 µM. 0.4% of 360,000 active. methionyl-tRNA synthetase (Trypanosoma brucei brucei);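 active = inhibition above a per-plate cutoff of the control wells' mean inhibition plus 3 SD, cut at about 5.5% in these data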;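 note: 0% = DMSO wells median and 100% = median of wells with control inhibitor compound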
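Test system – parasite MetRS enzyme · Reagent – substrates ATP, L-methionine and bulk Escherichia coli tRNA · Doses – 11.9 µM compound single dose, 0.9% DMSO · Times – 15 min enzyme-compound preincubation, 2 h reaction, 10 min detection, 25 °C · Signal – Kinase-Glo luminescence, ATP depletion format · Controls – DMSO-only wells as low control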
ABCB6 inh 2: ABCB6 transporter inhibitors, primary screen, K562-ABCB6 cells, flow cytometry, MLPCN library. ATP-binding cassette sub-family B member 6 (Homo sapiens), Q9NP58. K562-ABCB6 porphyrin accumulation, 1 h; active compounds read low. fluorescence ratio to DMSO, % at 10 µM. 0.19% of 360,000 active. AID 602162, 2011;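 active = fluorescence ratio to DMSO below 75%, the collection mean minus 3 SD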;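 note: signal is porphyrin accumulated inside mitochondria; 100% equals median channel fluorescence of DMSO control wells; lower ratio means ABCB6 inhibition with less porphyrin fluorescence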
Target sequence (Q9NP58 whole entry, looked up): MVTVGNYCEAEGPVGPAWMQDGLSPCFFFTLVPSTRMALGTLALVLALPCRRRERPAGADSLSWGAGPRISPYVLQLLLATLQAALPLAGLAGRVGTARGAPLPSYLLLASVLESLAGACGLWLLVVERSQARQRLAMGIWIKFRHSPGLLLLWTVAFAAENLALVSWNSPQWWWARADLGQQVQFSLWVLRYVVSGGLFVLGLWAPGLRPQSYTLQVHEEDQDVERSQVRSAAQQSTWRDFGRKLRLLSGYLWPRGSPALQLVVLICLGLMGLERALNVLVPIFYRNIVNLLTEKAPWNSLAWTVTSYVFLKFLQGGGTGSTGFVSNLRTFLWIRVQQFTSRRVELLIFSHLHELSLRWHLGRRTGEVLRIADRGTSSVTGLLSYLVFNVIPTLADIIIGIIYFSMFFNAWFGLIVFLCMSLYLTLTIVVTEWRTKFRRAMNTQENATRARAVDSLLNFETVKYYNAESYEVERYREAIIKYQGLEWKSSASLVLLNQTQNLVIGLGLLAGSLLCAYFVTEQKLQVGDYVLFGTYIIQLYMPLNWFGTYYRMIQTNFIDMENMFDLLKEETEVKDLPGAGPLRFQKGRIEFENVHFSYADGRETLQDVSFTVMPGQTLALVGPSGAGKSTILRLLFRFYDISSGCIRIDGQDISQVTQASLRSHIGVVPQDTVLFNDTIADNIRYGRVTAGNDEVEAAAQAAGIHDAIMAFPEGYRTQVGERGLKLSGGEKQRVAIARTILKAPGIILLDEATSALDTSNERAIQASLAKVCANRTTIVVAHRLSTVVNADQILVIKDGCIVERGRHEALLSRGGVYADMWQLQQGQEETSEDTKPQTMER
MC4R barr agon: MC4R agonists recruiting beta-arrestin, primary screen, cell-based, luminescence, agonist arm of biased-ligand search | Melanocortin receptor 4 (Homo sapiens), P32245 | U2OS MC4R beta-arrestin complementation; percent of melanotan II response, DMSO zero | activation, % at 8.9 µM | 0.98% of 360,000 active;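 active = activation above a per-plate cutoff, the mean activation of sample wells on that plate plus 3 SD, cut at about 8% in these data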
Granule exo inh: LAMP-1 surface exposure blockers, TALL-104 cells – cell-based, flow cytometry, MLPCN library, primary screen. TALL-104 LAMP-1 surface exposure; cells stimulated with thapsigargin and PMA. 0.66% of 360,000 active. inhibition, % at 10 µM;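 active = inhibition above about 55%, limit read from the data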
MC4R antagonist: MC4R antagonists of cAMP signaling, primary screen, cell-based, TR-FRET, antagonist arm of biased-ligand search | 0.48% of 360,000 active | Melanocortin receptor 4 (Homo sapiens), P32245 | inhibition, % at 6.5 µM | AID 540295, 2011 | MC4R-expressing cells, MTII-stimulated cAMP, LANCE TR-FRET;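 active = inhibition above its plate's cutoff, the mean of tested wells on that plate plus 3 SD, cut at about 29% in these data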;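 note: 0% = Melanotan II alone and 100% = Melanotan II plus saturating MCL0020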
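System – human MC4R-expressing U2OS cells · Also added – Melanotan II · Dosing – one concentration, 6.5 µM nominal · Timing – 30-min compound, 1-h challenge, 1-h detection, room temperature · Measured by – Eu-cAMP/anti-cAMP TR-FRET, emission 671 nm · Replicates – singlicate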
hiPSC survival: enhancers of single-cell hiPSC survival, primary screen, ATPlite luminescence. 0.044% of 360,000 active. survival enhancement, % at 20 µM. 100% = ROCK inhibitor wells, 0% = DMSO. AID 602274, 2012; in the data active = survival enhancement above about 18%;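 note: cells exposed to compounds for 16 hours before the ATP read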
ABCB6 blocker 1: ABCB6 transporter inhibitors, confirmation, K562-ABCB6 cells, flow cytometry, cherry pick 1 | 700 tested, under 10 active | ratio response (% of DMSO), % at 10 µM | AID 602430, 2012 | K562-ABCB6 porphyrin accumulation, 1 h; active compounds read low | shares compounds with ABCB6 inh 2;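 active = repeat-averaged ratio response below 75% of DMSO, the collection mean minus 3 SD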;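 note: median porphyrin fluorescence at 575 nm with 488 nm excitation from mitochondria; lower ratio means less porphyrin signal so ABCB6 inhibition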
* = called active by the depositor; . = no result shown. Hits are enriched below; roughly 2.6% of the tested compounds scored in any of these assays.

SMILES | Tb MetRS inh | ABCB6 inh 2 | MC4R barr agon | Granule exo inh | MC4R antagonist | hiPSC survival | ABCB6 blocker 1
O=C(c1ccccc1)C(C(=O)N1CCc2ccccc2C1)n1ccccc1=O (centres undefined) | -1 | 73* | -1 | 0 | 6 | 1 | 98
O=C(Nc1ccncc1)C1c2ccccc2Oc2ccccc21 | 0 | 100 | -3 | -4 | -2 | 0 | .
Cc1cccc(NC(=O)/C(C#N)=C\c2ccc(C(=O)O)cc2)c1 | 0 | 98 | -1 | -1 | 14 | 4 | .
Cn1c(CNc2nc3ccccc3n2CCN2CCCCC2)nc2ccccc21 | 0 | 90 | 0 | 1 | 0 | -3 | .
CCOc1cc(/C=C/C(=O)OCC(=O)NC2CCS(=O)(=O)C2)ccc1OCc1ccccc1 (centres undefined) | -1 | 98 | 0 | -2 | 7 | 2 | .
Cc1ccc2oc(-c3ccc(NC(=O)c4ccc5c(c4)OCO5)cc3)nc2c1 | -1 | 97 | 0 | -1 | 6 | -3 | .
CCCCNC(=O)C1CCC(CNS(=O)(=O)c2c(C)cc(C)cc2C)CC1 (centres undefined) | 0 | 101 | 0 | 1 | 22 | 0 | .
CCOC(=O)C1(C(F)(F)F)N=C(C(F)(F)F)Nc2ccc(F)cc21 (centres undefined) | 0 | 59* | -2 | 0 | 1 | -1 | 103
COc1ccc(OCC(O)CN(CCO)CC(O)Cn2ccc3ccccc32)cc1 (centres undefined) | -1 | 105 | 8 | 22 | 4 | 2 | .
O=C(NCc1ccc2c(c1)OCO2)c1ccc(Cl)c(S(=O)(=O)N2CCOCC2)c1 | 0 | 53* | -3 | 2 | 2 | -1 | 101
CC(Oc1ccc2c3c(c(=O)oc2c1)CCCC3)C(=O)NCc1cccnc1 (centres undefined) | 0 | 58* | -1 | -4 | -1 | 0 | 101
CC1=CC(C)(C)N2C(=O)C3(C(C#N)=C(N)Oc4cc(C)oc(=O)c43)c3cc(C)cc1c32 (centres undefined) | -1 | 67* | -2 | 7 | 12 | 0 | 96
CCOC(=O)C1CCN(S(=O)(=O)c2ccc(Br)c(OCC)c2)CC1 | -1 | 91 | 0 | -2 | 8 | 0 | 99
COc1ccc(C(=O)Nn2c(C)nc3ccccc3c2=O)cc1 | -1 | 74* | 0 | -2 | -1 | 0 | 100
O=C(CN1C2=NCCCN2c2ccccc21)c1cccc(Br)c1 | 0 | 97 | 1 | 7 | 16 | -3 | .
Cc1ccc(CC2CC(=O)N(CCc3ccc4c(c3)OCO4)C2=O)cc1 (centres undefined) | 0 | 74* | -1 | -2 | 5 | 2 | 98
COc1ccc(N2C(=O)CSC2c2cccc(F)c2)cc1 (centres undefined) | -1 | 74* | -2 | -1 | 0 | 0 | 97
O=C1NC2(CCCCC2)C(=O)N1c1cccc(Cl)c1 | -1 | 73* | -2 | -1 | 7 | 0 | 100
O=c1c2c3c(sc2n2cnnc2n1CCc1ccccc1)CCCC3 | 0 | 66* | 0 | 1 | 1 | 4 | 101
O=C1C=C(c2ccc3ccccc3c2)C[C@@H](c2ccc(F)cc2)C1 | 0 | 94 | 0 | -8 | -5 | -1 | .
Cc1nc(N2CCCCC2)c2c(C)c(C(=O)Nc3ccc4c(c3)OCCO4)sc2n1 | 0 | 97 | 0 | 1 | 9 | 0 | .
Cc1cccc(NC(=O)c2cc(NC(=O)CCCC(=O)O)ccc2Cl)n1 | 0 | 53* | -3 | -1 | -4 | -2 | 102
